Source: PubChem BioAssay (several laboratories)
b-catenin transl = modulators of beta-catenin nuclear translocation; nuclear translocation activity, % at 5 µM; hit rate 0.3% among 190,000; HeLa beta-catenin nuclear translocation, immunofluorescence imaging;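 active = nuclear translocation activity above 50% at 5 µM, with a well cell count of 50 or more; inconclusive = wells under 50 cells across six images, flagged as toxic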;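 note: per-cell ratio of nuclear to cytoplasmic median beta-catenin stain intensity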
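Assay system: human HeLa cells, native beta-catenin; doses: 5 µM primary, 0.02–20 µM confirmation; incubation: compound treatment 24 h, 37°C, 5% CO2; technique: fluorescence imaging of beta-catenin antibody stain plus DAPI; measure: % activation, nuclear-to-cytoplasmic median beta-catenin signal ratio per cell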
MT stabilize HCS = stabilizes microtubules in HeLa cells. HeLa tubulin immunostaining HCS, 24 h; share of cells brighter than vehicle mean+2SD. % tubulin-high responders, % at 10 µM. hit rate 0.83% among 200,000. AID 2205;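 active = plate Z-score above 3 for both tubulin-high and condensed-nucleus cell shares, with cell loss under 80%, at 10 µM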;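 note: anti alpha tubulin signal scored within the nucleus-defined area of each cell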
ROMK primary = human ROMK K+ channel modulation, primary screen | B-score at 10 µM | Tet-inducible ROMK, thallium flux fluorescence; actives lie on both sides | hit rate 2% among 130,000;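 active = signal ratio slope over the read window, or its plate-corrected B-score, at least 3 SD from the plate mean, either direction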;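 note: B-score of the F/F0 ratio slope over 7 to 12 s after thallium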
Target sequence (P48048 whole entry, looked up): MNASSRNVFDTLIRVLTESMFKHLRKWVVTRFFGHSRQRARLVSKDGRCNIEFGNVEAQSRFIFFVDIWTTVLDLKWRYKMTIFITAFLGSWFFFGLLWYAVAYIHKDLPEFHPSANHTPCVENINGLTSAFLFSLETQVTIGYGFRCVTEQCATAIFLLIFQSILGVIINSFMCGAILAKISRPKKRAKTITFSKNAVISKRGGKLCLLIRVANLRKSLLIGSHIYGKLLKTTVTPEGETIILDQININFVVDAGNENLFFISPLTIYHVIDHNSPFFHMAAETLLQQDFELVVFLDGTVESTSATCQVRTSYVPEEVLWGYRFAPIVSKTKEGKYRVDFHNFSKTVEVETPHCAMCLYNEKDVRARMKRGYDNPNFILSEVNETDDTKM
ROMK retest = retested hit modulating human ROMK potassium channel. shares compounds with ROMK primary. ROMK thallium flux, fluorescence ratio; stronger effect = lower value. normalized thallium flux (F/F0 slope) at 10 µM. hit rate 54% among 3,000. AID 1917;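 active = Flux at 10 µM at least 3 SD below or above vehicle control mean in one or both replicates; inconclusive = no clear call, values can overlap the other calls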
Each line names hits and unclear results; the compound was inactive in the other large screens (follow-up assays come after a bar, where shown). Only some compounds are listed: those with a hit (about 1.9% of all), similar ones and a draw of the others.

O=C(Nc1ncnc2c1ncn2C1OC(COC(=O)c2ccccc2)C(F)C1O)c1ccccc1 (configuration not stated)	none (no result: ROMK primary)
COc1ccccc1-c1cc(C(=O)NCc2cccs2)no1	none
O=C(c1ccc(C(F)(F)F)cc1)N1CCC(=O)N(C(COCc2ccc(C(F)(F)F)cc2)Cc2ccccc2)CC1 (configuration not stated)	ROMK primary -4.08 (no result: b-catenin transl) | ROMK retest 0.0655
Cc1oc(-c2cc(F)ccc2F)nc1CN1CCN(c2ncnc3ccccc23)CC1	none
CN(CC(=O)NCc1cccs1)S(=O)(=O)c1cccc2nsnc12	none
COC(=O)c1ccc(N=Cc2c(C(F)(F)F)[nH][nH]c2=O)cc1	none
Cc1ccccc1-n1nnnc1-c1ccccc1	none (no result: ROMK primary)
O=C(Nc1ccc2oc(-c3ccncc3)nc2c1)c1cccs1	none (no result: b-catenin transl, ROMK primary) | ROMK retest inactive
COc1ccc(OC)c(NC(=O)c2cnc3ccccn3c2=O)c1	none (no result: b-catenin transl)
C[C@@H]1CN=C2N(CCNC(=O)CCC3CCCCC3)[C@H](Cc3ccc(O)cc3)CN21	none (no result: ROMK primary)
Cc1cccc(-n2c(Cc3ccccc3)nnc2SCc2ccc([N+](=O)[O-])cc2)c1	ROMK primary -7.4 | ROMK retest 0.044
COc1ccc(C2C(C#N)=C(N)N(c3cccnc3)C3=C2C(=O)CC(C)(C)C3)cc1OC (configuration not stated)	none
CN(Cc1ccccc1)S(=O)(=O)c1ccc(N2CCOCC2)nc1	none (no result: MT stabilize HCS, ROMK primary)
CCOC(=O)c1[nH]c(C)c(C(=O)OC)c1C	none (no result: MT stabilize HCS, ROMK primary)
C=C1C(=O)C=C2CN(C(=O)c3ccccc3)[C@@](Cc3ccc(F)cc3)(C(=O)OC)[C@@H]12	ROMK primary -4.4 | ROMK retest 0.05
O=C(Nc1ccc(C(=O)O)cc1)/C(=C\c1ccc([N+](=O)[O-])cc1)NC(=O)c1ccc(Br)cc1	none (no result: b-catenin transl)
c1ccc(-c2c(-c3ccccc3)n(Cc3ccco3)c3ncnc(NCCCn4ccnc4)c23)cc1	ROMK primary -3.91 | ROMK retest inconclusive
COc1ccc(C2=CC(c3ccc(OC)c(OC)c3)n3nnnc3N2)c(OC)c1 (configuration not stated)	none
CCOc1cc(Br)c(/C=C2/C(=O)N(C)C(=S)N2CC(=O)OC)cc1OC	ROMK primary -2.56 | ROMK retest inactive
O=C(C[n+]1cccc(CNC(=O)c2ccc(OC(F)F)cc2)c1)Nc1ccccc1Cl	none (no result: ROMK primary)
Cn1c(=O)c(Cc2ccccc2)c(O)c2ccccc21	none (no result: ROMK primary)
CCCCOC(=O)N1CCOCCOCCOCC1	none (no result: MT stabilize HCS, ROMK primary)
CCc1c(C)nc2ncnn2c1N1CCC(C(=O)Nc2cccc(C(C)=O)c2)CC1	none (no result: ROMK primary) | ROMK retest inconclusive
COc1ccc(C(=O)c2ccccc2)cc1	b-catenin transl inconclusive
CC1Cc2ccccc2N1C(=O)CNCCCN(C)C (configuration not stated)	none
CCOc1ccc(NC(=O)N[C@@H](Cc2ccccc2)C(=O)O)cc1	none (no result: MT stabilize HCS, ROMK primary)
COc1ccccc1-n1cc(C(=O)NCC(=O)NCc2ccc(F)cc2)c2ccccc2c1=O	ROMK primary 3.11 | ROMK retest inactive
COc1ccc(/C=N/NC(=O)c2csc(-n3nc(C)cc3C(F)(F)F)n2)cc1	b-catenin transl 108, MT stabilize HCS 30 (no result: ROMK primary) | ROMK retest inactive
CC(C)OCCCN1C(=O)c2[nH]nc(-c3ccccc3O)c2C1c1cccc(Cl)c1 (configuration not stated)	none (no result: ROMK primary)
O=C(N=c1ccn(-c2nc3ccccc3nc2NS(=O)(=O)c2ccc(Cl)cc2)cc1)c1cccs1	none (no result: MT stabilize HCS, ROMK primary)
CC1(C)Cc2c(sc3[nH]c(=S)[nH]c(=O)c23)CO1	none
COc1cccc(-c2nc(COc3ccc(Cl)cc3Cl)no2)c1	none (no result: MT stabilize HCS, ROMK primary)
CNC(=S)NNC(=O)c1cc(C(C)(C)C)nn1Cc1ccc(F)cc1	none (no result: MT stabilize HCS, ROMK primary)
CC1CCC(C(C)C)C(OC(=O)C[n+]2cc(-c3ccc(Cl)cc3)n3c2CCCCC3)C1 (configuration not stated)	ROMK primary -9.8 | ROMK retest 0.049
CCCCCc1cc(O)c2c(C)cc(=O)oc2c1	none (no result: ROMK primary) | ROMK retest 0.055
COc1ccc(Cl)cc1NC(=O)CN(C)CC(=O)Nc1ccccc1N1CCOCC1	b-catenin transl 86, MT stabilize HCS 22, ROMK primary 5.1 | ROMK retest inconclusive
CSC1=C(C#N)C(=O)NC(c2ccccc2O)S1 (configuration not stated)	ROMK primary -4.16 (no result: MT stabilize HCS) | ROMK retest 0.0585
COC(=O)[C@@]1(Cc2ccc(F)cc2)[C@H]2c3cc(C(=O)N(C)C)n(Cc4ccccc4)c3C[C@H]2CN1C(=O)c1ccccc1	none
Clc1ccc(C[n+]2cc(-c3ccccc3)n3c2CCCCC3)c(Cl)c1	none (no result: ROMK primary)
CC(C)n1cnc2c(N(C)c3ccccc3)nc(N(CCN(C)C)Cc3ccccc3)nc21	none (no result: MT stabilize HCS, ROMK primary) | ROMK retest 0.052
CCOC(=O)CSc1ccc2ccccc2n1	none
Nc1ccc2c(c1)C(=O)C(=O)c1ccccc1-2	ROMK primary -5.62 (no result: b-catenin transl) | ROMK retest 0.037
C=CCOC(=O)c1[nH]c2c(c1C)C(=O)CC(c1cc(OC)c(OC)c(OC)c1)C2 (configuration not stated)	none (no result: ROMK primary)
O=C(C1CCCCC1)N1CCN(c2nc(-c3ccc(F)cc3)cs2)CC1	none
c1ccc(Sc2cccc3ccccc23)c(CNC2=NCCN2)c1	ROMK primary -3.1 | ROMK retest 0.058
COc1cc(C(=O)NC(=S)Nc2nccs2)cc(OC)c1OC	none
CCOc1ccc(OCCCCn2cnc3ccccc3c2=O)cc1	none
Cc1nc([N+](=O)[O-])nn1C12CC3CC(CC(Cl)(C3)C1)C2	none
Cc1cc(C)c(Cn2cnc3ccccc32)c(C)c1	none
CCN(CC)C(=O)Cn1cc(C(=O)C(=O)NCCCn2ccnc2)c2ccccc21	none (no result: ROMK primary)
CCCCCCCCCCCCCCCCn1cc[n+](CC(C)=O)c1	ROMK primary -4.9 | ROMK retest 0.063
Cc1ccc(-c2nnc(CCC(=O)NCc3csc(C)n3)o2)s1	none (no result: MT stabilize HCS, ROMK primary)
CCc1ccc(/C=C2/C(=O)N(c3ccccc3)C(=S)N2CC(=O)OC)s1	none (no result: ROMK primary)
CCCCCN1N=C(C)CC1=O	ROMK primary 2.68 | ROMK retest inactive
O=C(/C=C\c1ccco1)Oc1cccc2cccnc12	ROMK primary -22 | ROMK retest inactive
CCOCCCNS(=O)(=O)c1ccc(NC(=O)C2CC(=O)N(c3ccc(C)cc3)C2)cc1 (configuration not stated)	none
CC(C)N(C(=O)c1ccc2nc(-c3ccccc3)c(-c3ccccc3)nc2c1)C(C)C	none
CCc1ccc(OCC(O)CNC(C)(C)C)cc1 (configuration not stated)	none (no result: b-catenin transl)
CCN1CCN(C(=O)c2ccc(Cn3c(=O)[nH]c4cc(OC)c(OC)cc4c3=O)cc2)CC1	none (no result: b-catenin transl)
O=C(C[n+]1cccc(CNC(=O)c2ccc(OC(F)F)cc2)c1)Nc1ccc(SC(F)F)cc1	ROMK primary -4.03 | ROMK retest inactive
CC(C)(C)NCC(O)COc1ccccc1C(=O)CCc1ccccc1 (configuration not stated)	ROMK primary -3.93 (no result: b-catenin transl) | ROMK retest 0.0502
N#C/C(=C/c1ccc(N2CCCCC2)o1)C(=O)Nc1ccc(Cl)cc1	none (no result: ROMK primary) | ROMK retest 0.048
c1cnc2nc(-c3ccc4c(c3)OCO4)cn2c1	none
CCCCNC(=O)c1onc(CSc2ccc(C(C)C)cc2)c1C(=O)O	none
